In brackets after ≈: the same amount, converted by molar mass. Activity calls are given as the source filed them. The calls are words filed in the database; no cut-off is given here. Positions of bridges follow the written chain, without caps; N, C: chain ends. Residues, ends and D or L forms follow the SMILES beside them.
Assays:
Salmonella typhimurium [1] = assay: Antibacterial activity against Salmonella typhimurium ATCC 14028 using 1 hr cathepsin B pre-treated compound at pH 5 incubated for 16 to 18 hrs at by broth microdilution method; assay type: functional, Salmonella enterica subsp. enterica serovar Typhimurium; settings: Salmonella enterica
Outline: (§1)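 Cathepsin B (bovine spleen, 10 µg/mL) was added for 1 h at 37 °C, and the reaction was stopped with 9 volumes of MHB. MIC was then run by broth microdilution (5 × 10^5 CFU/mL, 16–18 h, 37 °C) in medium adjusted to pH 5.0.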

Salmonella typhimurium [2] = assay: Bactericidal activity against 2 hrs-gentamicin pre-exposed Salmonella typhimurium ATCC 14028 assessed as reduction colony forming units at 50 uM incubated for 10 hrs; assay type: functional, Salmonella enterica subsp. enterica serovar Typhimurium
Outline: (§2)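 Macrophage protection assay. RAW264.7 cells (5 × 10^4/well, 24 h) were infected with S. Typhimurium ATCC14028 at MOI 10 for 1 h in DMEM/10% FBS, exposed to 100 µg/mL gentamicin for 2 h at 37 °C, and PBS-washed. Peptides in DMEM/10% FBS were added for 10 h. Cells were lysed with 0.1% Triton X-100 and CFU plated; log10 CFU reduction versus untreated cells. Three replicates; two independent experiments; one-way ANOVA with Tukey.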

Salmonella typhimurium [3] = assay: Antibacterial activity against Salmonella typhimurium ATCC 14028 infected in ICR mouse model of peritonitis assessed as reduction colony forming units in total peritoneal fluids at 1 umol/kg, ip dosed at 2 hrs post infection and measured after 10 hrs post dose; assay type: functional, Salmonella enterica subsp. enterica serovar Typhimurium
Outline: (§3)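 Six-week-old female ICR mice (six per group) received ip S. Typhimurium ATCC14028 (5 × 10^5 CFU, 0.5 mL). Peptide was given ip 2 h post-infection and mice were killed 10 h after treatment. Peritoneum was lavaged with 5 mL ice-cold PBS and total CFU counted. For intracellular CFU, pelleted cells were treated with 100 µg/mL gentamicin for 1 h at 37 °C, washed, lysed and plated. PBS served as negative control, ciprofloxacin as positive.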

Salmonella typhimurium [4] = assay: Antibacterial activity against Salmonella typhimurium ATCC 14028 assessed as time duration for reduction in growth using cathepsin B pre-treated compound at 1 to 2 MIC incubated for 1 to 24 hrs by time kill assay; assay type: functional, Salmonella enterica subsp. enterica serovar Typhimurium
Outline: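 Time-kill of cathepsin B-pretreated peptide (1 h, 37 °C, pH 5 buffer). Mid-log S. Typhimurium at 10^5 CFU/mL was exposed to 1× and 2× MIC at 37 °C with shaking at 250 rpm. Samples were taken every 2 h, serially diluted and plate-counted. N6 and ciprofloxacin served as controls.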

Salmonella typhimurium [5] = assay: Antibacterial activity against Salmonella typhimurium ATCC 14028 infected in ICR mouse model of peritonitis assessed as reduction colony forming units in intracellular fluids at 1 umol/kg, ip dosed at 2 hrs post infection and measured after 10 hrs post dose; assay type: functional, Salmonella enterica subsp. enterica serovar Typhimurium; outline: as §3
[6] = Cytotoxicity in mouse RAW264.7 assessed as cell survival at 100 uM incubated for 8 hrs by MTT assay; assay type: cell-based; settings: RAW264.7 cells, read-out: Survival
Outline: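 RAW264.7 cells seeded at 2.5 × 10^4 cells/well, cultured 24 h, then exposed for 8 h to 2-fold dilutions from 100 to 0.625 µM. MTT at 5 mg/mL added for 4 h, formazan dissolved in DMSO, absorbance read at 570 nm. Untreated cells served as control. Samples run in triplicate.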

Salmonella typhimurium [7] = assay: Antibacterial activity against Salmonella typhimurium ATCC 14028 infected in ICR mouse model of peritonitis assessed as mouse survival at 1.5 umol/kg, ip dosed at 0.5 and 8 hrs post infection and measured daily for 7 days
Salmonella typhimurium [8] = assay: Antibacterial activity against Salmonella typhimurium ATCC 14028 infected in ICR mouse model of peritonitis assessed as mouse survival at 1 umol/kg, ip dosed at 0.5 and 8 hrs post infection and measured daily for 7 days
Salmonella typhimurium [9] = assay: Antibacterial activity against Salmonella typhimurium ATCC 14028 infected in ICR mouse model of peritonitis assessed as reduction colony forming units in spleen at 1 to 2 umol/kg, ip dosed at 2 hrs post infection and measured after 10 hrs post dose relative to marine peptide N6; assay type: functional, Salmonella enterica subsp. enterica serovar Typhimurium; parameters: scale not given: the % may be the effect or the level left
Outline: (§4)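 Female ICR mice, six weeks old (six per group), were infected ip with S. Typhimurium ATCC14028 (5 × 10^5 CFU, 0.5 mL). Peptide was given ip at 1, 1.5 or 2 µmol/kg 2 h post-infection. Mice were killed 10 h after treatment, and kidneys and spleens were homogenized in sterile PBS for CFU counts of translocated bacteria. PBS-treated mice served as negative control, ciprofloxacin-treated mice as positive.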

Salmonella typhimurium [10] = assay: Antibacterial activity against Salmonella typhimurium ATCC 14028 using 1 hr cathepsin B pre-treated compound followed by incubation for 16 to 18 hrs at pH 5 by broth microdilution method; assay type: functional, Salmonella enterica subsp. enterica serovar Typhimurium; settings: Salmonella enterica; outline: as §1
Salmonella typhimurium [11] = assay: Bactericidal activity against 2 hrs-gentamicin pre-exposed Salmonella typhimurium ATCC 14028 assessed as reduction colony forming units at 20 uM incubated for 10 hrs; assay type: functional, Salmonella enterica subsp. enterica serovar Typhimurium; outline: as §2
[12] = Induction of hemolysis in mouse RBC at 100 uM incubated for 1 hrs at 37 degC; assay type: cell-based, Erythrocyte; settings: red blood cells (erythrocytes), read-out: Activity
Outline: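 Fresh mouse erythrocytes were washed three times in 0.9% NaCl, and an 8% suspension was incubated with peptide (2-fold dilutions, 100 to 0.3125 µM) for 1 h at 37 °C. Released hemoglobin was read at 540 nm. 1% Triton X-100 defined 100% lysis; polymyxin served as positive control and NaCl as negative.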

Salmonella typhimurium [13] = assay: Bactericidal activity against 2 hrs-gentamicin pre-exposed Salmonella typhimurium ATCC 14028 assessed as reduction colony forming units at 20 uM incubated for 10 hrs relative to marine peptide N6; assay type: functional, Salmonella enterica subsp. enterica serovar Typhimurium; parameters: scale not given: the % may be the effect or the level left; outline: as §2
Salmonella typhimurium [14] = assay: Bactericidal activity against 2 hrs-gentamicin pre-exposed Salmonella typhimurium ATCC 14028 assessed as reduction colony forming units at 50 uM incubated for 10 hrs relative to marine peptide N6; assay type: functional, Salmonella enterica subsp. enterica serovar Typhimurium; parameters: scale not given: the % may be the effect or the level left; outline: as §2
Salmonella typhimurium [15] = assay: Bactericidal activity against 2 hrs-gentamicin pre-exposed Salmonella typhimurium ATCC 14028 assessed as reduction colony forming units at 10 uM measured within 9 hrs; assay type: functional, organism-based; settings: Salmonella enterica subsp. enterica serovar Typhimurium
Outline: (§5)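 RAW264.7 cells in DMEM/10% FBS were infected with S. Typhimurium ATCC14028 at MOI 10 for 1 h, then given 100 µg/mL gentamicin for 2 h at 37 °C and washed. Cells were treated with 10 µM agent for 1, 3, 6, 9 and 12 h, lysed with 0.1% Triton X-100, and surviving intracellular bacteria were serially diluted and plated for CFU.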

Salmonella typhimurium [16] = assay: Antibacterial activity against Salmonella typhimurium ATCC 14028 infected in ICR mouse model of peritonitis assessed as reduction colony forming units in kidney at 1 to 2 umol/kg, ip dosed at 2 hrs post infection and measured after 10 hrs post dose relative to marine peptide N6; assay type: functional, Salmonella enterica subsp. enterica serovar Typhimurium; parameters: scale not given: the % may be the effect or the level left; outline: as §4
Salmonella typhimurium [17] = assay: Antibacterial activity against Salmonella typhimurium ATCC 14028 incubated for 16 to 18 hrs at pH 7.2 by broth microdilution method; assay type: functional, Salmonella enterica subsp. enterica serovar Typhimurium; settings: Salmonella enterica
Outline: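 Broth microdilution in MH broth. S. Typhimurium ATCC14028 was grown overnight at 37 °C to semi-log phase, pelleted, and diluted to OD600 0.01; final inoculum was 5 × 10^5 CFU/mL. Plates were incubated 16–18 h at 37 °C. MIC is the lowest peptide concentration with no visible growth. Data are in duplicate from at least two independent experiments.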

[18] = Drug uptake in mouse RAW264.7 using FITC-labeled compound at 5 uM incubated for 0.5 hrs by flow cytometry; assay type: ADME, cell-based; settings: raw264.7, 0.5 h
Outline: (§6)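 Confluent RAW264.7 cells were resuspended in PBS and incubated at 37 °C with 5 µM FITC-labeled peptide. Samples taken at 0.5 h and 2 h were quenched with 0.4% Trypan blue for extracellular fluorescence. Uptake (percent internalized cells) was read by flow cytometry, with free FITC as negative control.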

[19] = Drug uptake in mouse RAW264.7 using FITC-labeled compound at 5 uM incubated for 2 hrs by flow cytometry; assay type: ADME, cell-based; settings: raw264.7, 2 h; outline: as §6
Salmonella typhimurium [20] = assay: Bactericidal activity against 2 hrs-gentamicin pre-exposed Salmonella typhimurium ATCC 14028 assessed as effect on bacterial re-growth at 10 uM measured within 6 hrs; assay type: functional, organism-based; settings: Salmonella enterica subsp. enterica serovar Typhimurium; outline: as §5
Salmonella typhimurium [21] = assay: Antibacterial activity against Salmonella typhimurium ATCC 14028 infected in ICR mouse model of peritonitis assessed as reduction colony forming units in kidney at 1 to 2 umol/kg, ip dosed at 2 hrs post infection and measured after 10 hrs post dose; assay type: functional, Salmonella enterica subsp. enterica serovar Typhimurium; outline: as §4
[22] = Drug localisation in cytosol of mouse RAW264.7 using FITC-labeled compound at 5 uM incubated for 2 hrs by confocal microscopy; assay type: ADME, cell-based
Outline: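 RAW264.7 cells were plated for 18 h at 37 °C, then given 5 µM FITC or FITC-labeled peptide for 2 h. Nuclei were stained with Hoechst 33342 and membranes with FM 4-64 (each 5 µg/mL) for 30 min at 37 °C. Cells were PBS-washed and imaged by confocal fluorescence microscopy.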

CC(C)[C@H](NC(=O)CCCCCN1C(=O)CC(SC[C@H](N)C(=O)N[C@@H](Cc2ccc(O)cc2)C(=O)NCC(=O)N[C@@H](CCCNC(=N)N)C(=O)N[C@@H](CCCCN)C(=O)N[C@@H](CCCCN)C(=O)N[C@@H](CCCNC(=N)N)C(=O)N[C@@H](CCCNC(=N)N)C(=O)N[C@@H](CCC(N)=O)C(=O)N[C@@H](CCCNC(=N)N)C(=O)N[C@@H](CCCNC(=N)N)C(=O)N[C@@H](CCCNC(=N)N)C(=O)O)C1=O)C(=O)N[C@@H](CCCNC(N)=O)C(=O)Nc1ccc(COC(=O)NCC(=O)N[C@@H](Cc2ccccc2)C(=O)N[C@@H](C)C(=O)N[C@@H](Cc2c[nH]c3ccccc23)C(=O)N[C@@H](CC(N)=O)C(=O)N[C@H](C(=O)N[C@H]2CSSC[C@@H](C(=O)N[C@@H](Cc3cnc[nH]3)C(=O)N[C@@H](CCCNC(=N)N)C(=O)N[C@@H](CCCNC(=N)N)C(=O)N[C@@H](C)C(=O)N[C@@H](CC(N)=O)C(N)=O)NC(=O)[C@H](C(C)C)NC(=O)[C@H](CCCNC(=N)N)NC(=O)[C@H](C(C)C)NC(=O)CNC(=O)[C@H](CC(N)=O)NC(=O)[C@H](CCCNC(=N)N)NC(=O)[C@H](Cc3ccc(O)cc3)NC(=O)[C@H](C(C)C)NC2=O)C(C)C)cc1 (stereo not given in full)
MIC (Salmonella typhimurium [1]): 1.7 µM (≈ 8.05 µg/mL) | Activity (Salmonella typhimurium [2]): 3.29 log10CFU | Activity (Salmonella typhimurium [3]): 3.46 log10CFU | Time (Salmonella typhimurium [4]): <=2 hr | Activity (Salmonella typhimurium [5]): 2.04 log10CFU | viability at 8 h, 100 µM [6]: 64.3% | Activity (Salmonella typhimurium [7]): 100% | Activity (Salmonella typhimurium [8]): 83.3% | Activity (Salmonella typhimurium [9]): 241% | MIC (Salmonella typhimurium [10]): 3.4 µM (≈ 16.1 µg/mL) | Activity (Salmonella typhimurium [11]): 2.54 log10CFU | hemolysis at 1 h, 100 µM [12]: 4.6% | Activity (Salmonella typhimurium [13]): 98.9% | Activity (Salmonella typhimurium [14]): 98.6% | Activity (Salmonella typhimurium [15]): Active | Activity (Salmonella typhimurium [16]): 241% | MIC (Salmonella typhimurium [17]): 13.6 µM (≈ 64.4 µg/mL)

CC(C)[C@@H]1NC(=O)CNC(=O)[C@H](CC(N)=O)NC(=O)[C@H](CCCNC(=N)N)NC(=O)[C@H](Cc2ccc(O)cc2)NC(=O)[C@H](C(C)C)NC(=O)[C@@H](NC(=O)[C@@H](NC(=O)[C@H](CC(N)=O)NC(=O)[C@H](Cc2c[nH]c3ccccc23)NC(=O)[C@H](C)NC(=O)[C@H](Cc2ccccc2)NC(=O)CN)C(C)C)CSSC[C@@H](C(=O)N[C@@H](Cc2cnc[nH]2)C(=O)N[C@@H](CCCNC(=N)N)C(=O)N[C@@H](CCCNC(=N)N)C(=O)N[C@@H](C)C(=O)N[C@@H](CC(N)=O)C(=O)O)NC(=O)[C@H](C(C)C)NC(=O)[C@H](CCCNC(=N)N)NC1=O (H-GFAWNVCVYRNGVRVCHRRAN-OH; disulfide 7-16)
Drug uptake [18]: 28.7% | MIC (Salmonella typhimurium [1]): 1.62 µM (≈ 4.01 µg/mL) | Drug uptake [19]: 71.9% | Activity (Salmonella typhimurium [3]): 1.01 log10CFU | Activity (Salmonella typhimurium [20]): inactive | Activity (Salmonella typhimurium [5]): 0.43 log10CFU | viability at 8 h, 100 µM [6]: 94.6% | Activity (Salmonella typhimurium [21]): 0.6 log10CFU | Activity (Salmonella typhimurium [8]): 33.4% | Drug uptake [22]: Not Active | MIC (Salmonella typhimurium [10]): 13 µM (≈ 32.1 µg/mL) | hemolysis at 1 h, 100 µM [12]: 2.06% | MIC (Salmonella typhimurium [17]): 0.81 µM (≈ 2.01 µg/mL)
